≈ marks a conversion by molar mass, not a printed value.
Key:
[1] = system: α-amylase; test: α-Amylase inhibition assay; assay type: biochemical; conditions: for IC50: read-out: IC50 ± SEM, α-amylase inhibition
[2] = biological target: Bovine serum albumin (BSA)-glucose model (Bos taurus, UniProt P02769); test: In vitro anti-glycation assay, BSA-glucose model; assay type: biochemical; conditions: for inhibition at 100 ppm / inhibition at 200 ppm / inhibition at 400 ppm / inhibition at 600 ppm / inhibition at 800 ppm / inhibition at 1000 ppm: read-out: % age antiglycation inhibition
Chain of Bovine serum albumin (BSA)-glucose model (P02769 25-607): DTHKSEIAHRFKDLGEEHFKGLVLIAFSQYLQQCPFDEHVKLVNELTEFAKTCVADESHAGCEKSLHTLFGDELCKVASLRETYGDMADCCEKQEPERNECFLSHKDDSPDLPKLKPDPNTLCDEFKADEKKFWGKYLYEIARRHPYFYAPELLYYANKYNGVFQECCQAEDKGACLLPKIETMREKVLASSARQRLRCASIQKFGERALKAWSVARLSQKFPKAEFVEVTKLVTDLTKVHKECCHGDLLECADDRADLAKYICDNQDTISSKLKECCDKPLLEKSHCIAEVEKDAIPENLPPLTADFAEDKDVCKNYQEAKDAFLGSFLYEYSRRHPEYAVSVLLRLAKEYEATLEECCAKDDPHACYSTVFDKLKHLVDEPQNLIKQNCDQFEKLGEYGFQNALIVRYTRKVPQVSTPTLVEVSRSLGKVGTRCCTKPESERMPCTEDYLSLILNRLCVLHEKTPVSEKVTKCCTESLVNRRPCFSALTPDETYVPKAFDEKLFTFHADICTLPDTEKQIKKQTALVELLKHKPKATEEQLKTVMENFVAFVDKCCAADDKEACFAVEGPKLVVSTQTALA
Outline: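 Glycation is read by measuring the fluorescence of glycated products on a spectrofluorometer.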

[3] = DPPH radical scavenging assay; conditions: for percentage antioxidant potential: at tested concentrations, IC50 not calculated; for IC50: read-out: IC50 (mM ± SEM), DPPH scavenged by 50%
Outline: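 Radical scavenging of DPPH by the test compound, with ascorbic acid as the reference.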

[4] = system: glycation; conditions: cited from earlier work
[5] = system: glycation; conditions: read-out: IC50, antiglycation; cited from earlier work

SMILES	% age α-amylase inhibition ([1]; 1 μM) [%]	% age α-amylase inhibition ([1]; 5 μM) [%]	% age α-amylase inhibition ([1]; 10 μM) [%]	IC50 [1] [µM]	inhibition at 100 ppm [2] [%]	inhibition at 200 ppm [2] [%]	inhibition at 400 ppm [2] [%]	inhibition at 600 ppm [2] [%]	inhibition at 800 ppm [2] [%]	inhibition at 1000 ppm [2] [%]	% age antioxidant potential ([3]; 3 mM) [%]	% age antioxidant potential ([3]; 6 mM) [%]	% age antioxidant potential ([3]; 9 mM) [%]	% age antioxidant potential ([3]; 12 mM) [%]	% age antioxidant potential ([3]; 15 mM) [%]	percentage antioxidant potential [3]	further results
Cc1ccc(C=NNc2nc(-c3ccc(F)cc3)cs2)o1 [3e, 4-(4-Fluorophenyl)-2-(2-((5-methylfuran-2-yl)methylene)hydrazinyl)thiazole]	30.06	41.20	57.45	7.77 ± 0.01	68.7	69.7	70.7	71.8	72.8	73.7	0.00	8.26	19.32	44.74	49.04	less than 50%	
Oc1ccc(Cl)cc1C=NNc1nc(-c2ccc(F)cc2)cs1 [3h, 4-Chloro-2-((2-(4-(4-fluorophenyl)thiazol-2-yl)hydrazinylidene)methyl)phenol]	55.89	69.05	82.47	5.14 ± 0.03	50.9	56.5	65.5	68.4	69	70.7	0.00	0.00	0.00	8.78	23.25	less than 50%	
CC(CCc1ccccc1)=NNc1nc(-c2ccc(F)cc2)cs1 [3c, 4-(4-Fluorophenyl)-2-(2-(4-phenylbutan-2-ylidene)hydrazinyl)thiazole]	30.03	45.41	58.12	7.52 ± 0.05	67.6	68.9	69.7	75.7	77.9	81.6	0.00	11.13	34.28	57.51	73.34		IC50 [3]: 11.4 ± 0.12 mM
N=C(N)NN [amino guanidine, reference compound]																	IC50, antiglycation [4]: 394 ± 1 µg/mL (≈ 5.32 mM); IC50 [5]: 25.5 ± 0.337 µM; % age antiglycation inhibition ([2]; 100 ppm): 85.190%; % age antiglycation inhibition ([2]; 200 ppm): 86.141%; % age antiglycation inhibition ([2]; 400 ppm): 87.143%; % age antiglycation inhibition ([2]; 600 ppm): 88.011%; % age antiglycation inhibition ([2]; 800 ppm): 88.866%; % age antiglycation inhibition ([2]; 1000 ppm): 89.657%
Cc1ccc(C=NNc2nc(-c3ccc(F)cc3)cs2)c(Br)c1 [3b, 2-(2-(2-Bromo-4-methylbenzylidene)hydrazinyl)-4-(4-fluorophenyl)thiazole]	31.95	51.54	62.71	6.87 ± 0.01	81.2	84.6	85.2	86.2	86.8	87.5	8.77	23.69	36.38	53.65	69.82		IC50 [3]: 11.3 ± 0.14 mM
Fc1ccc(-c2csc(NN=Cc3cccc(C(F)(F)F)c3)n2)cc1 [3i, 4-(4-Fluorophenyl)-2-(2-(3-(trifluoromethyl)benzylidene)hydrazinyl)thiazole]	38.90	51.09	64.58	6.7 ± 0.08	88	88.5	89.1	90	91.2	92.2	0.00	8.64	18.87	32.26	46.53	less than 50%	
Fc1ccc(-c2csc(NN=Cc3ccc[nH]3)n2)cc1 [3m, 2-(2-((1H-Pyrrol-2-yl)methylene)hydrazinyl)-4-(4-fluorophenyl)thiazole]	42.76	52.79	63.94	6.66 ± 0.13	76.8	78.8	82.5	84	86.1	88.8	0.00	0.00	0.00	15.13	31.05	less than 50%	
